Experimental data from ChEMBL document CHEMBL1141402 (J Med Chem, 2007).
Active and inactive are the calls of the source. Residues, ends and D or L forms follow the SMILES beside them.

Legend:
[1] = biological target: Delta-type opioid receptor (Mus musculus) (UniProt P32300); test: (§1) Agonist activity at delta opioid receptor by inhibition of electrically evoked muscle contraction in isolated mouse vas deferens; format: functional, tissue-based
How it was run: (§2)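 Mouse vas deferens from adult male Swiss Webster mice (30-50 g), killed by cervical dislocation. Field stimulation used 1 ms pulse trains at 0.15 Hz. IC50 taken from the twitch-height reduction across doses.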

[2] = biological target: T1, Delta-type opioid receptor (Homo sapiens, UniProt P41143); test: Activity at delta opioid receptor assessed as increase in calcium level in CHO cells by aequorin luminescence based calcium assay; format: functional, cell-based
Mu-type opioid receptor [3] = biological target: Mu-type opioid receptor (Cavia porcellus, UniProt P97266); test: Agonist activity at mu opioid receptor by inhibition of electrically evoked muscle contraction in guinea pig ileum; format: functional, tissue-based
Mu-type opioid receptor [4] = biological target: Mu-type opioid receptor (Homo sapiens, UniProt P35372); test: Activity at mu opioid receptor assessed as increase in calcium level in CHO cells by aequorin luminescence based calcium assay; format: functional, cell-based
[5] = biological target: Mu-type opioid receptor (Cavia porcellus) (UniProt P97266); test: Antagonist activity at mu opioid receptor by inhibition of TAPP-induced muscle contraction in guinea pig ileum; format: functional, tissue-based
[6] = biological target: Mu-type opioid receptor (Cavia porcellus) (UniProt P97266); test: Agonist activity at mu opioid receptor by inhibition of TAPP-induced muscle contraction in guinea pig ileum at upto 10 uM; format: functional, tissue-based
How it was run: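 A 2-3 cm segment taken at least 10 cm from the ileocecal junction and mounted in a 20 mL bath of modified Krebs' buffer (NaCl 150, KCl 4.3, CaCl2 1.25, MgCl2 1.0, NaH2PO4 1.7, NaHCO3 25.0, glucose 11.0 mM). Buffer gassed with 95% O2/5% CO2 at 37 °C. Stimulated at 10 pulses/min, 4 ms each, with force-transducer recording. IC50 obtained by regression of the concentration-response curve.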

Mus musculus [7] = species on record: Mus musculus; test: Antagonist effect on DAMGO-induced paw licking in Swiss Albino mouse by hot plate method; format: functional, organism-based
How it was run: (§3)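 Mice dosed i.c.v. into the left lateral ventricle, drugs dissolved in 0.9% NaCl; test compound given against endomorphin-2 (3 µg/animal) or DAMGO. Placed on a 55 ± 0.5 °C hot plate 5 min after injection. Latencies to paw licking, rearing and jumping recorded with a 240 s cut-off and expressed as %MPE from control (saline) and test latencies. 10 mice per group; two-way ANOVA with Student-Newman-Keuls.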

Mus musculus [8] = species on record: Mus musculus; test: Antagonist effect on DAMGO-induced rearing in Swiss Albino mouse by hot plate method; format: functional, organism-based; how it was run: as §3
Mus musculus [9] = species on record: Mus musculus; test: Antagonist effect on DAMGO-induced jumping in Swiss Albino mouse by hot plate method; format: functional, organism-based; how it was run: as §3
Mus musculus [10] = species on record: Mus musculus; test: Antagonist effect on endomorphin-2-induced rearing in Swiss Albino mouse by hot plate method; format: functional, organism-based; how it was run: as §3
Mus musculus [11] = species on record: Mus musculus; test: Antagonist effect on endomorphin-2-induced jumping in Swiss Albino mouse by hot plate method; format: functional, organism-based; how it was run: as §3
Mus musculus [12] = species on record: Mus musculus; test: Antagonist effect on endomorphin-2-induced paw licking in Swiss Albino mouse by hot plate method; format: functional, organism-based; how it was run: as §3
[13] = biological target: Delta-type opioid receptor (Rattus norvegicus, UniProt P33533); test: Displacement of [3H]DSLET from delta opioid receptor in rat brain membrane; format: cell membranes
How it was run: (§4)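 Rat brain membranes incubated for 2 h at 0 °C with [3H]DAMGO (0.72 nM; µ) or [3H]DSLET (0.78 nM; δ). IC50 read from log dose-displacement curves. […] Three to four determinations.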

Mu-type opioid receptor [14] = biological target: Mu-type opioid receptor (Rattus norvegicus, UniProt P33535); test: Displacement of [3H]DAMGO from mu opioid receptor in rat brain membrane; format: cell membranes; how it was run: as §4
Mus musculus [15] = species on record: Mus musculus; test: Antinociceptive activity in Swiss Albino mouse assessed as effect on rearing by hot plate method at 10 ug; format: functional
How it was run: (§5)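 Mice given peptide i.c.v. in 0.9% NaCl, then put on a 55 ± 0.5 °C hot plate 5 min later. Latencies to paw licking, rearing and jumping recorded with a 240 s cut-off and converted to %MPE against saline control latencies. 10 mice per group; one-way ANOVA with Student-Newman-Keuls post hoc.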

Mus musculus [16] = species on record: Mus musculus; test: Antinociceptive activity in Swiss Albino mouse assessed as effect on jumping by hot plate method at 10 ug; format: functional; how it was run: as §5
Mus musculus [17] = species on record: Mus musculus; test: Antinociceptive activity in Swiss Albino mouse assessed as effect on paw licking by hot plate method at 10 ug; format: functional; how it was run: as §5
[18] = biological target: Delta-type opioid receptor (Mus musculus, UniProt P32300); test: as §1; format: functional, tissue-based; how it was run: as §2
[19] = biological target: Delta-type opioid receptor (Mus musculus) (UniProt P32300); test: Antagonist activity at delta opioid receptor by inhibition of DPDPE-induced muscle contraction in isolated mouse vas deferens; format: functional, tissue-based
[20] = biological target: T1, Delta-type opioid receptor; test: Antagonist activity against delta opioid receptor assessed as effect on deltorphin-2-induced calcium response in CHO cells by aequorin luminescence based calcium assay; format: functional, cell-based; details: read-out: pA2 (converted)
How it was run: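 CHO cells expressing DOR and aequorin. Compounds in BSA medium, then 25 000 cells injected per well. Luminescence recorded for 30 s, cells lysed with 0.3% Triton X-100 and read for a further 15 s. Signal given as fractional luminescence (agonist peak over agonist plus lysis total), from concentration-response curves. Three independent experiments, each in duplicate.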

Mu-type opioid receptor (Cavia porcellus, UniProt P97266), sequence (P97266 whole entry): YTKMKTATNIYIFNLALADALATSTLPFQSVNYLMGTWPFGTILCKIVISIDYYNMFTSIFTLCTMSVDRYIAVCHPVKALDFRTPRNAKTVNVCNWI
Mu-type opioid receptor (Cavia porcellus), sequence (P97266 whole entry): as above
Mu-type opioid receptor (Rattus norvegicus, UniProt P33535), sequence (P33535 whole entry): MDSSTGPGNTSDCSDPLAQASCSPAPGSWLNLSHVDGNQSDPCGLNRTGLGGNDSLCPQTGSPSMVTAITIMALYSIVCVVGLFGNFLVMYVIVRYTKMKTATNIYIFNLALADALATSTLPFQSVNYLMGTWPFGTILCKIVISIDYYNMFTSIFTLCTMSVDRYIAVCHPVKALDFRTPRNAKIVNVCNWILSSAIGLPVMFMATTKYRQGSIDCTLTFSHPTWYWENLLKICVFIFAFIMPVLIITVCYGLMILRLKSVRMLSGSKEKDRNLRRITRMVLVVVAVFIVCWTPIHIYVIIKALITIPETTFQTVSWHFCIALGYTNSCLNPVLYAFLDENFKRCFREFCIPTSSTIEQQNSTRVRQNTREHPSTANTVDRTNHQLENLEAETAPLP
Delta-type opioid receptor (Mus musculus), sequence (P32300 whole entry): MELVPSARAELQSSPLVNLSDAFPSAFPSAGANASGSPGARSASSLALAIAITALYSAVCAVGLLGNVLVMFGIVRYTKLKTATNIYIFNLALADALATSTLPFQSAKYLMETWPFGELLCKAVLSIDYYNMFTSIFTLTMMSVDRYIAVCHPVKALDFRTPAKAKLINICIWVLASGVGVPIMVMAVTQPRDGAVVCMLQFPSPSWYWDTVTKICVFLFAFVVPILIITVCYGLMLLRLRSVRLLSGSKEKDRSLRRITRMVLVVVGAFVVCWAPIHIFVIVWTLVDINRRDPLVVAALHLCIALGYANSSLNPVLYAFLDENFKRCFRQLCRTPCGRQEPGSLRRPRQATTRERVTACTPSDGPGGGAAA
Mu-type opioid receptor (Homo sapiens, UniProt P35372), sequence (P35372 whole entry): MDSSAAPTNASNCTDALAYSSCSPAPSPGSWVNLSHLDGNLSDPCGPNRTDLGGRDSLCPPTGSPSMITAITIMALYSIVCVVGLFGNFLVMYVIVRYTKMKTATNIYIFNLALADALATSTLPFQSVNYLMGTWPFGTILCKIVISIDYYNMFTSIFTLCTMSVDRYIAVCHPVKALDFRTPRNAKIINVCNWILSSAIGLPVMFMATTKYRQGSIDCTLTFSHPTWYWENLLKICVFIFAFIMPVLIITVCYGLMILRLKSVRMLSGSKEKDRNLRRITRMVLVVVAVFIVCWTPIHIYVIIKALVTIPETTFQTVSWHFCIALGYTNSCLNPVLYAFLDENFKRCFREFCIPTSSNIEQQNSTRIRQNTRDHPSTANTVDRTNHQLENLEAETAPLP
T1 sequence (P41143 whole entry): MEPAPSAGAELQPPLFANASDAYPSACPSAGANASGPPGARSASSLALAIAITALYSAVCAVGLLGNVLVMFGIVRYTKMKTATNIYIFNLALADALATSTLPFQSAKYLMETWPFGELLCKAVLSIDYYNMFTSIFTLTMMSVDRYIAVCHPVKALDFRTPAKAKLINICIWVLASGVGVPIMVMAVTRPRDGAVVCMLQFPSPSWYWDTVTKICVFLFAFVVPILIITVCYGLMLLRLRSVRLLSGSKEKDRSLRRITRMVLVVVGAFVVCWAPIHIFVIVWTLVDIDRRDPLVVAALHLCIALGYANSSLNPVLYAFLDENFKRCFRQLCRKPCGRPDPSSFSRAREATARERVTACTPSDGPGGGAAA
Delta-type opioid receptor (Mus musculus, UniProt P32300), sequence (P32300 whole entry): as the sequence (P32300 whole entry) above
Delta-type opioid receptor (Rattus norvegicus, UniProt P33533), sequence (P33533 whole entry): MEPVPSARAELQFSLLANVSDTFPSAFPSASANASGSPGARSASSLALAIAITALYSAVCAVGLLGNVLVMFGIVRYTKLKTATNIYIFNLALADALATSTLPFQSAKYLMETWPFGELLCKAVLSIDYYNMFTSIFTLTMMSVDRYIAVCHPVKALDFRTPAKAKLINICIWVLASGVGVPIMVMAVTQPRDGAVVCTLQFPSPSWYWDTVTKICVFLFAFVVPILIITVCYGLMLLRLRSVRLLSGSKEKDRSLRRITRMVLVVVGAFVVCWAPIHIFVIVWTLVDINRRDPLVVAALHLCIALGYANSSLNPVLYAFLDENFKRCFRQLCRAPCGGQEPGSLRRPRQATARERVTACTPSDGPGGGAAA

## NC(=O)[C@@H](Cc1cccc2ccccc12)NC(=O)[C@H](Cc1c[nH]c2ccccc12)NC(=O)[C@@H]1CCCN1C(=O)[C@@H](N)Cc1ccc(O)cc1
[1]; filed as partial agonist
  Activity: Partial agonist
[2]
  EC50: > 1000 nM
Mu-type opioid receptor [3]
  IC50: 4180 nM
Mu-type opioid receptor [4]
  EC50: 82.1 nM

## Cc1cc(C[C@H](N)C(=O)N2CCC[C@H]2C(=O)N[C@@H](Cc2c[nH]c3ccccc23)C(=O)N[C@H](Cc2ccc3ccccc3c2)C(N)=O)cc(C)c1O
[5]
  Ke: 8.27 nM
[6]
  Activity: inactive
[1]; filed as partial agonist
  Activity: Partial agonist
Mus musculus [7]
  Activity: Dose-dependent effect
Mus musculus [8]
  Activity: Dose-dependent effect
Mus musculus [9]
  Activity: Dose-dependent effect
Mus musculus [10]
  Activity: Dose-dependent effect
Mus musculus [11]
  Activity: Dose-dependent effect
Mus musculus [12]
  Activity: Dose-dependent effect

## Cc1cc(O)cc(C)c1C[C@H](N)C(=O)N1CCC[C@H]1C(=O)N[C@@H](Cc1ccccc1)C(=O)N[C@H](Cc1cccc2ccccc12)C(N)=O [listing 1 of 2 here]
[2]
  EC50: 3.55 nM
[13]
  Ki: 27.1 nM
Mu-type opioid receptor [14]
  Ki: 1.24 nM

## Cc1cc(O)cc(C)c1C[C@H](N)C(=O)N1CCC[C@H]1C(=O)N[C@@H](Cc1c[nH]c2ccccc12)C(=O)N[C@H](Cc1ccc2ccccc2c1)C(N)=O (HELM PEPTIDE1{[Cc1cc(O)cc(C)c1C[C@H](N)C(=O)[*:2]].P.W.[O=C([C@@H](Cc1ccc2ccccc2c1)N[*:1])[*:2]].[am]}$$$$V2.0) [listing 1 of 2 here]
Mus musculus [15]
  Activity: 0.49%
Mus musculus [16]
  Activity: 0.58%
Mus musculus [17]
  Activity: 0.17%

## Cc1cc(O)cc(C)c1C[C@H](N)C(=O)N1CCC[C@H]1C(=O)N[C@@H](Cc1c[nH]c2ccccc12)C(=O)N[C@H](Cc1ccc2ccccc2c1)C(N)=O (HELM PEPTIDE1{[Cc1cc(O)cc(C)c1C[C@H](N)C(=O)[*:2]].P.W.[O=C([C@@H](Cc1ccc2ccccc2c1)N[*:1])[*:2]].[am]}$$$$V2.0) [listing 2 of 2 here]
[2]
  EC50: 29.3 nM
Mu-type opioid receptor [14]
  Ki: 2.38 nM

## NC(=O)[C@@H](Cc1cccc2ccccc12)NC(=O)[C@H](Cc1ccccc1)NC(=O)[C@@H]1CCCN1C(=O)[C@@H](N)Cc1ccc(O)cc1
[5]
  Ke: 1250 nM
[18]
  IC50: > 10000 nM
[2]
  EC50: > 1000 nM
Mus musculus [15]
  Activity: 0.31%
Mus musculus [16]
  Activity: 0.8%
Mus musculus [17]
  Activity: 0%

## NC(=O)[C@H](Cc1ccccc1)NC(=O)[C@H](Cc1c[nH]c2ccccc12)NC(=O)[C@@H]1CCCN1C(=O)[C@@H](N)Cc1ccc(O)cc1 [ENDOMORPHIN-1]
Mus musculus [15]
  Activity: 12%
Mus musculus [16]
  Activity: 40.8%
Mus musculus [17]
  Activity: 5.99%

## Cc1cc(C[C@H](N)C(=O)N2CCC[C@H]2C(=O)N[C@@H](Cc2ccccc2)C(=O)N[C@H](Cc2cccc3ccccc23)C(N)=O)cc(C)c1O
[5]
  Ke: 14.9 nM
Mus musculus [7]
  Activity: Dose-dependent effect
Mus musculus [8]
  Activity: Dose-dependent effect
[19]
  Ke: 227 nM
Mus musculus [9]
  Activity: Dose-dependent effect
Mus musculus [10]
  Activity: Dose-dependent effect
Mus musculus [11]
  Activity: Dose-dependent effect
Mus musculus [12]
  Activity: Dose-dependent effect

## Cc1cc(O)cc(C)c1C[C@H](N)C(=O)N1CCC[C@H]1C(=O)N[C@@H](Cc1ccccc1)C(=O)N[C@H](Cc1ccc2ccccc2c1)C(N)=O (HELM PEPTIDE1{[Cc1cc(O)cc(C)c1C[C@H](N)C(=O)[*:2]].P.F.[O=C([C@@H](Cc1ccc2ccccc2c1)N[*:1])[*:2]].[am]}$$$$V2.0)
[5]
  Ke: 5.86 nM
[6]
  Activity: inactive
Mus musculus [7]
  Activity: Dose-dependent effect
[2]
  EC50: 15.5 nM
Mus musculus [15]
  Activity: 0.18%
Mus musculus [8]
  Activity: Dose-dependent effect
Mus musculus [16]
  Activity: 1.54%
[19]
  Ke: 250 nM
Mus musculus [9]
  Activity: Dose-dependent effect
Mus musculus [10]
  Activity: Dose-dependent effect
Mus musculus [17]
  Activity: 0.09%
Mus musculus [11]
  Activity: Dose-dependent effect
Mus musculus [12]
  Activity: Dose-dependent effect
Mu-type opioid receptor [14]
  Ki: 1.52 nM

## Cc1cc(O)cc(C)c1C[C@H](N)C(=O)N1CCC[C@H]1C(=O)N[C@@H](Cc1c[nH]c2ccccc12)C(=O)N[C@H](Cc1cccc2ccccc12)C(N)=O [listing 1 of 2 here]
[20]
  Kb: 2.57 nM
Mu-type opioid receptor [3]
  IC50: 15.8 nM
Mu-type opioid receptor [4]
  EC50: 1.15 nM

## Cc1cc(C[C@H](N)C(=O)N2CCC[C@H]2C(=O)N[C@@H](Cc2c[nH]c3ccccc23)C(=O)N[C@H](Cc2cccc3ccccc23)C(N)=O)cc(C)c1O
[19]
  Ke: 62.4 nM

## NC(=O)[C@@H](Cc1ccc2ccccc2c1)NC(=O)[C@H](Cc1c[nH]c2ccccc12)NC(=O)[C@@H]1CCCN1C(=O)[C@@H](N)Cc1ccc(O)cc1
[1]
  IC30: 4180 nM
[1]; filed as partial agonist
  Activity: Partial agonist
[2]
  EC50: > 1000 nM
Mu-type opioid receptor [3]
  IC50: 3470 nM
Mu-type opioid receptor [4]
  EC50: 248 nM

## NC(=O)[C@@H](Cc1ccc2ccccc2c1)NC(=O)[C@H](Cc1ccccc1)NC(=O)[C@@H]1CCCN1C(=O)[C@@H](N)Cc1ccc(O)cc1 (HELM PEPTIDE1{Y.P.F.[O=C([C@@H](Cc1ccc2ccccc2c1)N[*:1])[*:2]].[am]}$$$$V2.0)
[5]
  Ke: 1260 nM
[1]
  Activity: inactive
[2]
  EC50: > 1000 nM
Mus musculus [15]
  Activity: 0.09%
Mus musculus [16]
  Activity: 2.5%
Mus musculus [17]
  Activity: 0.13%

## Cc1cc(O)cc(C)c1C[C@H](N)C(=O)N1CCC[C@H]1C(=O)N[C@@H](Cc1ccccc1)C(=O)N[C@H](Cc1cccc2ccccc12)C(N)=O [listing 2 of 2 here]
Mus musculus [15]
  Activity: 1.06%
Mus musculus [16]
  Activity: 2.73%
Mus musculus [17]
  Activity: 0.13%

## Cc1cc(O)cc(C)c1C[C@H](N)C(=O)N1CCC[C@H]1C(=O)N[C@@H](Cc1c[nH]c2ccccc12)C(=O)N[C@H](Cc1cccc2ccccc12)C(N)=O [listing 2 of 2 here]
Mus musculus [15]
  Activity: 10.6%
Mus musculus [16]
  Activity: 23.2%
Mus musculus [17]
  Activity: 5.35%
